Reference: ChEMBL document CHEMBL3286396, “Discovery and Synthesis of C-Nucleosides as Potential New Anti-HCV Agents” (ACS Med Chem Lett, 2014)

Assays:
[1] = Inhibition of N-terminal His6-tagged Hepatitis C virus genotype 1b isolate Con1 NS5B RNA-dependent RNA polymerase activity by plate reader analysis
Hepatitis C virus [2] = assay: Antiviral activity against Hepatitis C virus assessed as inhibition of subgenomic replicon RNA replication; format: functional, organism-based, Hepacivirus hominis
Hepatitis C virus [3] = assay: Antiviral activity against Hepatitis C virus genotype 1b infected in human HuH7 cells assessed as inhibition of subgenomic replicon RNA replication after 72 hrs by luciferase reporter assay; format: functional, cell-based, Hepacivirus hominis; conditions: Huh-7, 72 h
[4] = Cytotoxicity against human HuH7 cells by MTT assay; format: cell-based, Huh-7
Procedure, shortened: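 Huh-7-derived HCV replicon cell lines were used, with MTT as the vital dye read-out.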

[5] = Inhibition of Hepatitis C virus NS5B RNA-dependent RNA polymerase activity; parameters: species or system Hepacivirus hominis
[6] = target: T1, DNA polymerase alpha catalytic subunit (Homo sapiens, UniProt P09884); assay: Inhibition of human DNA polymerase alpha
T1 sequence (P09884 whole entry): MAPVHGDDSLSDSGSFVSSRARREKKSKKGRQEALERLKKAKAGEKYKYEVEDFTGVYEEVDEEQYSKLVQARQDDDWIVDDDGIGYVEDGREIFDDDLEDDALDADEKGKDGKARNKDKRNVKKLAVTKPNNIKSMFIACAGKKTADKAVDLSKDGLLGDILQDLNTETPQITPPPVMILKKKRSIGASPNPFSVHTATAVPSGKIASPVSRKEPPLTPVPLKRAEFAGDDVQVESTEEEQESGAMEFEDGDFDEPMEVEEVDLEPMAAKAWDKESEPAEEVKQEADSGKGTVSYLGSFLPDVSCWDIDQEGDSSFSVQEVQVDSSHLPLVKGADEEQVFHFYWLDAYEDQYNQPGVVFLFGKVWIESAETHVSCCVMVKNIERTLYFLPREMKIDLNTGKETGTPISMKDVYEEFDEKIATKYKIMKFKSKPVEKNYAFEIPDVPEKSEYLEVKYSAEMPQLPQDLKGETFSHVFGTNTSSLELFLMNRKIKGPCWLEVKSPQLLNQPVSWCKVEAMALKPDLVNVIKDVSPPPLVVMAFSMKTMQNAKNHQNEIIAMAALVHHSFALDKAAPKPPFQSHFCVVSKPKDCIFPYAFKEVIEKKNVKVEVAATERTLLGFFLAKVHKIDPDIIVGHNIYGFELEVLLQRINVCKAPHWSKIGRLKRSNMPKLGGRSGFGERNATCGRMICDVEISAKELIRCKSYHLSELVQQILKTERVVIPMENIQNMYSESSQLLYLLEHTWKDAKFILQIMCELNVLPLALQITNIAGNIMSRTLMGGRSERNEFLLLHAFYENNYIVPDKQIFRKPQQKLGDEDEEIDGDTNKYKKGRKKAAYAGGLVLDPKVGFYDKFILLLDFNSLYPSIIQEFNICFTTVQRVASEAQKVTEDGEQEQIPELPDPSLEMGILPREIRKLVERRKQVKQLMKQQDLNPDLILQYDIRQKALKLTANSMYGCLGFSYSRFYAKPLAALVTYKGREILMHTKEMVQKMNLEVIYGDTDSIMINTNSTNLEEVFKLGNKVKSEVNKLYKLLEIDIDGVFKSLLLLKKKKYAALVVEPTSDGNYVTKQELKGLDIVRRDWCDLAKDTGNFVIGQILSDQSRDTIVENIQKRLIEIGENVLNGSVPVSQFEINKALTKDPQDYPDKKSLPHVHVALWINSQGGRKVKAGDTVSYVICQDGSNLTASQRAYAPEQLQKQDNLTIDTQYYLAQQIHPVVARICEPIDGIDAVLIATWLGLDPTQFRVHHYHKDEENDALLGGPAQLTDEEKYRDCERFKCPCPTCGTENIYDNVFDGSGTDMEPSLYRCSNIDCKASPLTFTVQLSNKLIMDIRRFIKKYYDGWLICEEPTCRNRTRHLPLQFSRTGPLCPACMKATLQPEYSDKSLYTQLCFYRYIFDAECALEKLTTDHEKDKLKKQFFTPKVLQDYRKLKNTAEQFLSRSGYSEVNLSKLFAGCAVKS
Procedure, shortened: (§1)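 The nucleoside was tested in its triphosphate form against human DNA polymerases α, β and γ.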

DNA polymerase beta = DNA polymerase beta (Homo sapiens, UniProt P06746); assay: Inhibition of human DNA polymerase beta; procedure, shortened: as §1
[7] = target: T2, DNA polymerase subunit gamma-1 (Homo sapiens, UniProt P54098); assay: Inhibition of human DNA polymerase gamma; procedure, shortened: as §1
T2 sequence (P54098 whole entry): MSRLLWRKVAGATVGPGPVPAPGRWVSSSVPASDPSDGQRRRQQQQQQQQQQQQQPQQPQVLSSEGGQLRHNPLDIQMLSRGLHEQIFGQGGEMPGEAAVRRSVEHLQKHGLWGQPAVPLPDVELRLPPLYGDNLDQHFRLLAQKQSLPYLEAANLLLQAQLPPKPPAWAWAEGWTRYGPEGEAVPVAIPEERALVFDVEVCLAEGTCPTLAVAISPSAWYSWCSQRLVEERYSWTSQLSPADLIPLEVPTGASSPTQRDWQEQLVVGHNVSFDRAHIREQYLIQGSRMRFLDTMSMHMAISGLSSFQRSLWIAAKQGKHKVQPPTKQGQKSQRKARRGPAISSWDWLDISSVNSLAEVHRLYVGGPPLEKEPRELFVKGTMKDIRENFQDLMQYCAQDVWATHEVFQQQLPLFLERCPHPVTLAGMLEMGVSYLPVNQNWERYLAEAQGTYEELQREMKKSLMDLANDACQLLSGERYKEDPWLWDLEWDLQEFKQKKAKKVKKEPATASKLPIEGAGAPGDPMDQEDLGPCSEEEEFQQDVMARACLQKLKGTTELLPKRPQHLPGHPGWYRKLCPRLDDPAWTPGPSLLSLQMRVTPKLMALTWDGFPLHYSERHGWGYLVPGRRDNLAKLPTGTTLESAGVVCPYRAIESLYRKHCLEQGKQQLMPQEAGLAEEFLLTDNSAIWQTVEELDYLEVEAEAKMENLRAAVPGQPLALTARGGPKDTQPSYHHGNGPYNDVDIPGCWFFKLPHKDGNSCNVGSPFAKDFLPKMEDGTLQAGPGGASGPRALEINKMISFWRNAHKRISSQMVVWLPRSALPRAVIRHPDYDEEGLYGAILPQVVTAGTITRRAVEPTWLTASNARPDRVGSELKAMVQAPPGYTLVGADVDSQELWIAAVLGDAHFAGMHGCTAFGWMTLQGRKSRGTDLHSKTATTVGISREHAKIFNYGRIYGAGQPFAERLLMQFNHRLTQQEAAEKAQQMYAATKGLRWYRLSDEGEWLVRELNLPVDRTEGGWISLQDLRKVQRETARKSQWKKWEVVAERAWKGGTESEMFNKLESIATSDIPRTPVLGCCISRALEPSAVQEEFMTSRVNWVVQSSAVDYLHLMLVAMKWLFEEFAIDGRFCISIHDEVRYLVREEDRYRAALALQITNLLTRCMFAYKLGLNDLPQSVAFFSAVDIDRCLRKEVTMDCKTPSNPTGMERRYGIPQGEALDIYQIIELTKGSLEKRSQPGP

| IC50 [1] | EC50 (Hepatitis C virus [2]) | EC50 (Hepatitis C virus [3]) | Compound | CC50 [4] | further results |
| --- | --- | --- | --- | --- | --- |
| 33000 nM |  | > 100000 nM | C[C@@]1(O)[C@H](O)[C@@H](CO)O[C@H]1c1cnn2c(N)ncnc12 | > 100000 nM |  |
|  | > 50000 nM |  | C[C@@]1(O)[C@H](O)[C@@H](CO)O[C@H]1n1ccc2c(O)nc(N)nc21 |  |  |
|  | 2000 nM |  | C[C@@]1(O)[C@H](O)[C@@H](CO)O[C@H]1n1cnc2c(=O)[nH]c(N)nc21 [2'-B-METHYL-GUANOSINE] |  |  |
| 210 nM |  | > 100000 nM | C[C@@]1(O)[C@H](O)[C@@H](CO)O[C@H]1c1ccc2c(=O)[nH]c(N)nn12 | > 100000 nM |  |
|  |  |  | C[C@@]1(O)[C@H](O)[C@@H](COP(=O)(O)OP(=O)(O)OP(=O)(O)O)O[C@H]1c1ccc2c(N)ncnn12 |  | IC50 [6]: > 100000 nM; IC50 (DNA polymerase beta): > 100000 nM; IC50 [7]: > 100000 nM |
| 550 nM |  | 1300 nM | C[C@@]1(O)[C@H](O)[C@@H](CO)O[C@H]1c1cnc2c(N)ncnn12 | 34000 nM |  |
| 310 nM |  | > 100000 nM | C[C@@]1(O)[C@H](O)[C@@H](CO)O[C@H]1c1cnc2c(=O)[nH]c(N)nn12 | > 100000 nM |  |

| Compound | IC50 [1] | EC50 (Hepatitis C virus [2]) | EC50 (Hepatitis C virus [3]) | CC50 [4] | further results |
| --- | --- | --- | --- | --- | --- |
| C[C@@]1(O)[C@H](O)[C@@H](CO)O[C@H]1n1ccc2c(N)ncnc21 [BETA-2'-C-METHYL-7-DEAZA-ADENOSINE] | 200 nM | 300 nM | 200 nM | > 100000 nM | IC50 [5]: 70 nM |
